Activity calls are given as the source filed them. No cut-off for these calls is given here.
Assays:
[1] = biological target: T1, Retinoic acid receptor RXR-beta (Homo sapiens) (UniProt P28702); assay: Antagonist activity at Gal4-tagged human RXRbeta receptor expressed in human HeLa cells assessed as inhibition of CD3254-induced transcription at 1 uM by luciferase reporter assay; type: functional, cell-based
T1 sequence (whole entry): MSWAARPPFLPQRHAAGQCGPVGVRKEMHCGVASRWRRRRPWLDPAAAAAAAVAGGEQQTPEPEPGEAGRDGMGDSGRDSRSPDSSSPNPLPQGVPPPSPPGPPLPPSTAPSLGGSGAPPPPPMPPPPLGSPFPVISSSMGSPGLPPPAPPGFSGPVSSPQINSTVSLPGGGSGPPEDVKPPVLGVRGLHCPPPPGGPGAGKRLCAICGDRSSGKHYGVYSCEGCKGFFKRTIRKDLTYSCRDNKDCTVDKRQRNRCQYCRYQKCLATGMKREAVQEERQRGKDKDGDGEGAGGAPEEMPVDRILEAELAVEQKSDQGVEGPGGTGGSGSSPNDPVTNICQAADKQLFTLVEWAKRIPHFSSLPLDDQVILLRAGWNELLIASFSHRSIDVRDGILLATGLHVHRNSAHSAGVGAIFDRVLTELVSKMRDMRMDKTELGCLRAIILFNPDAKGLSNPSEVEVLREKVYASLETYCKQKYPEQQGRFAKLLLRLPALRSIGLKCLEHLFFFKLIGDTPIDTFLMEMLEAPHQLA
How it was run: (§1)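 Gal4-hRXRβ/(Gal4)5-β-globin-luciferase HeLa reporter cells, maintained in DMEM with 5% FCS and selection antibiotics. Cells were co-treated for 16 h at 37 °C with 3 nM of the reference RXR agonist and increasing compound concentrations. After lysis, luciferase was read as RLU to measure antagonism of agonist-induced transcription.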

[2] = biological target: T2, Retinoic acid receptor alpha/Retinoid X receptor alpha (Homo sapiens) (UniProt P10276+P19793); assay: Activity at RARalpha/RXRalpha ligand binding domain assessed as stabilization of RXR helix H12 by fluorescence anisotropy; type: protein-complex assay
How it was run: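 RARα-RXRα LBD heterodimer, 0.120 µM, carrying a fluorescent dye attached to the RXRα C-terminus. Steady-state anisotropy was read with excitation at 470 nm and emission at 530 nm, with ligand at saturating concentration. At least three independent measurements were made per sample.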

[3] = biological target: T1, Retinoic acid receptor RXR-beta (Homo sapiens); assay: Activity at Gal4-tagged human RXRbeta receptor expressed in human HeLa cells assessed as relative transcriptional activity by luciferase reporter assay relative to CD3254; type: cell-based; parameters: concentration or dose not given beside the values
How it was run: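 HeLa cells stably carrying a Gal4-hRXRβ chimera (RXRβ LBD fused to the GAL4 DBD) and a (Gal4)5-β-globin-luciferase reporter. Cells were grown in DMEM with 5% FCS plus G418, puromycin, hygromycin and gentamycin. They were exposed to increasing compound concentrations for 16 h at 37 °C and 5% CO2, then washed, lysed, and read for luciferase luminescence (RLU).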

[4] = biological target: T2, Retinoic acid receptor alpha/Retinoid X receptor alpha (Homo sapiens); assay: Activity at RARalpha/RXRalpha ligand binding domain assessed as stabilization of RXR helix H12 by fluorescence anisotropy in presence of up to 10 uM coactivator peptide TIF-NR2; type: protein-complex assay
How it was run: (§2)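 Heterodimer (0.120 µM, dye on the RXRα C-terminus) with 10 µM ligand. Anisotropy was read at excitation 470 nm and emission 530 nm, with at least three independent measurements.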

[5] = biological target: T2, Retinoic acid receptor alpha/Retinoid X receptor alpha (Homo sapiens); assay: Activity at RARalpha/RXRalpha ligand binding domain assessed as stabilization of RXR helix H12 by fluorescence anisotropy in presence of 1 uM coactivator peptide TIF-NR2; type: protein-complex assay; how it was run: as §2
[6] = biological target: T1, Retinoic acid receptor RXR-beta (Homo sapiens); assay: Antagonist activity at Gal4-tagged human RXRbeta receptor expressed in human HeLa cells assessed as inhibition of CD3254-induced transcription at >=10 uM by luciferase reporter assay; type: functional, cell-based; how it was run: as §1

| SMILES | Activity [1] | Activity [2] | Activity [3] | Activity [4] | Activity [5] | Activity [6] |
| --- | --- | --- | --- | --- | --- | --- |
| CCCCCOc1cc2c(cc1-c1cc(/C=C/C(=O)O)ccc1O)C(C)(C)CCC2(C)C | Active | inactive | inactive | inactive |  |  |
| Cc1cc2c(cc1-c1cc(/C=C/C(=O)O)ccc1O)C(C)(C)CCC2(C)C |  |  |  |  | Active |  |
| COc1cc(-c2cc(/C=C/C(=O)O)ccc2O)cc2c1C(C)(C)CCC2(C)C |  | inactive | > 30% | Active |  | Active |
| CCCCCCOc1cc2c(cc1-c1cc(/C=C/C(=O)O)ccc1O)C(C)(C)CCC2(C)C |  |  |  | inactive |  |  |
| CCCOc1cc(-c2cc(/C=C/C(=O)O)ccc2O)cc2c1C(C)(C)CCC2(C)C |  | inactive | > 10% | Active |  | Active |
| CCCCOc1cc(-c2cc(/C=C/C(=O)O)ccc2O)cc2c1C(C)(C)CCC2(C)C |  | inactive | > 10% | Active |  | Active |
| CCCCCOc1cc(-c2cc(/C=C/C(=O)O)ccc2O)cc2c1C(C)(C)CCC2(C)C |  | inactive | > 10% | Active |  | Active |
| CCCCCCOc1cc(-c2cc(/C=C/C(=O)O)ccc2O)cc2c1C(C)(C)CCC2(C)C |  | inactive | > 10% | Active |  | Active |
| CCOc1cc(-c2cc(/C=C/C(=O)O)ccc2O)cc2c1C(C)(C)CCC2(C)C |  | inactive | > 10% | Active |  | Active |
